OX1R antag-1 – human HCRTR1 antagonism. O43613. CHO/OX1R cells, Fluo-8 calcium fluorescence, orexin A. inhibition, % at 5 µM. 330,000 tested, 0.43% active;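 active = inhibition above its plate's threshold, mean inhibition of all tested compounds on the plate plus 3 SD, cut at about 37% in these data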;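 note: 0% = orexin A challenge wells and 100% = SB-334867-A antagonist wells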
CHO parental Ca – counter-screen: ATP calcium response change in parental CHO cells; parental CHO-K1, ATP-induced calcium, Fluo-8 fluorescence; inhibition, % at 5.6 µM; 330,000 tested, 0.63% active; AID 463079;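 active = inhibition above that plate's mean sample inhibition plus 3 SD, cut at about 26% in these data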;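 note: 0% = ATP-challenged DMSO wells and 100% = DMSO wells without ATP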
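Test system: untransfected parental CHO cell line. Compound: one dose, 5.6 µM nominal. Detection: intracellular calcium via Fluo-8 no-wash fluorescent dye. Measure: % inhibition. Benchmarks: ATP-challenged DMSO wells low, unchallenged DMSO wells high.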
TAAR1 antag – antagonists of human TAAR1. Q96RJ0. CHO RD-HGA16 TAAR1, Fluo-8 calcium fluorescence, antagonist. inhibition, % at 3 µM. 360,000 tested, 1.5% active. AID 624466;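 active = inhibition above a per-plate cutoff, the mean inhibition of test compounds on that plate plus 3 SD, cut at about 49% in these data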;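 note: 0% = DMSO plus EC80 beta-PEA response and 100% = DMSO alone without agonist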
Target sequence (Q96RJ0 whole entry, looked up): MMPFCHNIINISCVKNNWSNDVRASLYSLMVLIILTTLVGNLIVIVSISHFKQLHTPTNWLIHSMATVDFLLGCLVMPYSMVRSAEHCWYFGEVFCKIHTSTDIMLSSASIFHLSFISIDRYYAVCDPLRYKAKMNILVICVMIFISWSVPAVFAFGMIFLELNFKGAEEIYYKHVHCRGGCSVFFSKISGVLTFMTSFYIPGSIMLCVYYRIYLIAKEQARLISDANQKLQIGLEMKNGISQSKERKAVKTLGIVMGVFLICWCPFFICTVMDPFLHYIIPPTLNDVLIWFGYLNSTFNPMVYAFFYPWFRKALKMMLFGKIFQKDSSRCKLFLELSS
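Assay system: RD-HGA16 CHO cells with stable hTAAR1 and Gα16 / Reagent: EC80 β-phenethylamine stimulus / Doses: 3 µM, single point / Timing: dye loading 75 min at 37 °C, then 30 min room temperature / Measured by: Fluo-8 intracellular calcium dye fluorescence, real-time kinetic reads / Controls: vehicle wells and EC80 agonist wells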
OX1R antag-2 – blocks the human orexin 1 receptor | O43613 | OX1R-expressing cells, FRET antagonist read-out | inhibition, % at 6.6 µM | 330,000 tested, 1.8% active | AID 485270; in the data active = inhibition mostly above about 38%, no sharp cut-off; inactive = mostly below about 40%;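 note: 0% = agonist challenge alone and 100% = reference antagonist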
TAAR1 ag – agonists of human TAAR1; CHO RD-HGA16 TAAR1, Fluo-8 calcium fluorescence; vehicle wells 0%, saturating PEA agonist 100%; 360,000 tested, 0.99% active; AID 624467; activation, % at 3 µM;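 active = activation above the mean activation of all test compounds in the run plus 3 SD, cut at about 38% in these data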
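Test system: RD-HGA16 (CHO) cells co-expressing Gα16 and hTAAR1 | Doses: Single dose, 3 µM | Schedule: 17-24 h seeding, 75 min 37 °C dye, 30 min RT | Evaluation: % activation from peak over basal fluorescence ratio, DMSO-to-PEA scaled | Technique: Kinetic Fluo-8 calcium fluorescence | Benchmarks: Low control DMSO, high control PEA (EC100)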
GPR7 antag – antagonists of human GPR7 (neuropeptides B/W receptor 1); P48145; inhibition, % at 4.4 µM; 290,000 tested, 1.1% active; GPR7-expressing cells, fluorescence antagonist assay; in the data active = inhibition above about 16%, passing the limit was not always enough;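 note: cells stimulated with the agonist NPW; 0% = agonist with vehicle and 100% = vehicle without agonist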
Target sequence (P48145 whole entry, looked up): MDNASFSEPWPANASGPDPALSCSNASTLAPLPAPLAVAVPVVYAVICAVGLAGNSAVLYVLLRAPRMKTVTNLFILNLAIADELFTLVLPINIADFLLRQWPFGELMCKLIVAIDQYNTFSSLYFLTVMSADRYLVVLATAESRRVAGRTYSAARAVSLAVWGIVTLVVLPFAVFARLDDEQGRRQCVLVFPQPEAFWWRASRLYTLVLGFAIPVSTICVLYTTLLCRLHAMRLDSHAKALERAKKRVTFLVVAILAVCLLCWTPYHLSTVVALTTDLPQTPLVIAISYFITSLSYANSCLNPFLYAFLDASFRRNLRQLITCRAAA
Starred values were filed as active, the others as inactive; . = no result given. Shown are actives, neighbours in structure and some others; about 4.6% of the full set was active somewhere.

SMILES | OX1R antag-1 | CHO parental Ca | TAAR1 antag | OX1R antag-2 | TAAR1 ag | GPR7 antag
CN1c2ccccc2C(C)(C)C12C=Cc1cc(O)ccc1O2 (centres undefined) | 21.7 | 56.1* | 16.6 | 28.6 | -0.2 | 11.4
Cc1nc(Cl)c(C(=O)NC(=O)Nc2cccc(C(F)(F)F)c2)c(C)c1[N+](=O)[O-] | 7.3 | 18.6 | 29.0 | 40.6 | 42.3* | -12.6
CCOC(=O)c1cc2c(=O)n3ccccc3nc2n(CCCOC)c1=NC(C)=O | -14.3 | -3.6 | 11.1 | 50.9* | 1.1 | -4.1
S=c1[nH]cc(-c2ccc(Cl)cc2)n1Cc1ccccc1 | -21.6 | 92.9* | -29.2 | 10.3 | 1.2 | -6.5
CCCN(C)C[C@H]1OCc2cnnn2CCCC(=O)N([C@H](C)CO)C[C@@H]1C | . | . | -8.8 | . | 16.7 | .
NS(=O)(=O)c1ccc(CCNC(=O)CSc2ccc(Cl)cc2)cc1 | 39.8 | 34.5* | 18.7 | 5.4 | 0.1 | -6.0
CC(=O)c1ccc(NC(=O)c2ccc(C)c(S(=O)(=O)N3CCOCC3)c2)cc1 | -25.4 | -16.5 | 33.5 | 25.3 | 11.1 | -11.9
Cc1cccc(S(=O)(=O)N2CCC[C@H]2C(=O)N2CCC[C@@H]2C(=O)NCc2ccccc2)c1 | . | . | -8.1 | . | 2.4 | .
Cc1noc(C)c1COc1ccccc1C(=O)N1CCN(S(=O)(=O)c2ccc(C(C)C)cc2)CC1 | . | . | -25.6 | . | 1.7 | .
C=CCOCCN(C)C1=NS(=O)(=O)c2cc([N+](=O)[O-])ccc21 | -4.6 | -2.9 | 13.2 | 72.0* | 1.4 | -3.2
CCc1cc2cccc(C)c2nc1SCC(=O)NNC(=O)c1ccco1 | -0.1 | -21.5 | -10.6 | 69.9* | 13.1 | -5.1
O=C(NCc1cc(C(F)(F)F)ccc1Cl)c1cccc2c1C(=O)c1ccc(N3CCC(Cc4ccccc4)CC3)cc1S2(=O)=O | -18.8 | -11.1 | . | 6.6 | . | .
CN(C)c1ccc(C(C(=O)NCC2CCCO2)N(C(=O)c2snc(C(N)=O)c2N)c2ccc3c(c2)OCO3)cc1 (centres undefined) | -19.2 | -8.4 | 21.9 | 32.0 | 13.4 | 0.6
C=CC[C@@H](CC(=O)N[C@@H](CO)Cc1ccccc1)C(=O)NC[C@@H](OC(=O)[C@@H](CC=C)Cc1ccc(F)cc1)c1ccccc1 | -12.0 | -5.4 | 6.1 | 3.3 | 11.2 | .
CC(=O)N(C1=C(N)C(=O)c2ccccc2C1=O)c1ccccc1 | -11.7 | -3.4 | -24.3 | 45.5* | 0.0 | 9.2
CC(=O)Nc1ccc(NC(=O)C(C)OC(=O)CCCOc2ccc(Cl)cc2C)cc1 (centres undefined) | 0.5 | -22.4 | 19.6 | 53.0* | 2.4 | .
O=C(Nc1ccc(Br)cn1)c1ccc(Cl)s1 | -20.6 | -31.5 | -7.1 | 52.5* | -1.5 | -3.3
Cc1cc(C)c(CN2CCN(C(=O)Cn3cnc(C(=O)Nc4ccc(C)c(C)c4)n3)CC2)c(C)c1 | 59.3* | 55.4* | 56.3* | -0.9 | 26.9 | .
C=CCNC(=O)c1cccc2c1C(=O)c1ccc(N3CCOCC3)cc1S2(=O)=O | -7.2 | -6.3 | -2.6 | 63.8* | 10.8 | .
Cc1ccc(N(CC(O)CN2CCOCC2)S(=O)(=O)c2ccc([N+](=O)[O-])cc2)cc1 (centres undefined) | -19.8 | -20.9 | 9.4 | 38.4* | 5.3 | -5.4
Cc1nn(-c2ccccc2)c(C)c1NC(=O)COC(=O)c1cccc(OC(F)F)c1 | -16.9 | -1.4 | 54.9* | 13.1 | 14.8 | .
Cc1cccc(NC2=C(NC(=O)c3ccccc3)C(=O)c3ccccc3C2=O)c1 | -26.5 | -27.9 | -7.8 | 75.0* | 1.1 | 6.3
Cn1nnnc1SCC(=O)N1CCCCC1 | -14.0 | 12.8 | -0.6 | 8.0 | 1.9 | 3.6
OC(CNCc1ccccc1F)(c1ccc(F)cc1)c1ccc(F)cc1 | -23.4 | -26.3 | 3.3 | 15.5 | 0.5 | 9.1
CCC(=O)NC1=C(NC(C)c2ccccc2)C(=O)c2ccccc2C1=O (centres undefined) | -21.1 | -11.6 | -0.3 | 63.8* | 4.2 | -6.8
SMILES | OX1R antag-1 | CHO parental Ca | TAAR1 antag | OX1R antag-2 | TAAR1 ag | GPR7 antag
COc1cccc(CC(=O)OCC(=O)NNC(=O)c2ccc([N+](=O)[O-])cc2)c1 | -11.3 | -8.7 | -33.1 | 59.9* | -0.7 | -5.5
C[C@H](CO)N1C[C@H](C)[C@H](CN(C)C(=O)Nc2ccc(F)cc2)Oc2c(NC(=O)c3ccc(-c4nccs4)cc3)cccc2C1=O | -6.2 | -32.0 | 54.0* | 11.5 | 21.4 | .
CCCN(C(=O)COC(=O)CSc1ccc([N+](=O)[O-])cc1)C1CCS(=O)(=O)C1 (centres undefined) | -17.3 | -2.5 | 4.1 | 11.1 | 16.6 | .
COc1ccc2cc(C(=O)CS(=O)(=O)c3ccc(Cl)cc3)c(=O)oc2c1 | . | . | 6.4 | . | 0.5 | .
CCCCNC(=O)C(NC(=O)c1ccc(=O)[nH]c1)C(=O)c1ccccc1 (centres undefined) | . | . | -24.5 | . | 1.5 | .
CCOC(=O)C1CCCN(c2ncnc3c2oc2ccccc23)C1 (centres undefined) | 55.3* | 40.2* | 24.7 | 89.5* | 10.5 | 4.3
COc1ccc(CC(N)c2csc(NC(=O)Nc3ccc(OC)cc3)n2)cc1 (centres undefined) | . | . | 25.9 | . | 24.6 | .
CSc1nccn1CC(=O)Nc1ccc(F)cc1 | -11.8 | 40.8* | 8.3 | 6.7 | 1.8 | 3.6
CC(=O)OC[C@@H]1CN(Cc2cccc(C(F)(F)F)c2)C[C@H](n2cnc3c(N4CCOCC4)ncnc32)O1 | . | . | -13.9 | . | -1.4 | .
NC(Cc1ccc(F)cc1)c1csc(Nc2ccc(C(=O)c3ccccc3)cc2)n1 (centres undefined) | . | . | 53.0* | . | 51.7* | .
COc1ccccc1C(=O)Nc1ccc2c3c(cccc13)CC2 | 7.9 | -19.3 | -4.3 | 60.7* | 5.6 | -14.6
COc1cc2nc(Nc3ccc(C)c(C)c3)nc(N)c2cc1OC | -27.5 | -10.3 | -2.5 | 1.3 | 2.0 | -4.4
COC(=O)C1=C(C)N(C)C(=NCc2ccc3c(c2)OCO3)NC1c1ccc(C(F)(F)F)cc1 (centres undefined) | . | . | 7.1 | . | 15.3 | .
COc1ccc(/C=N/NC(=O)CCn2c3ccccc3c3ccccc32)cc1OC | 6.7 | -19.2 | 16.0 | 59.4* | 16.0 | -2.5
O=C1N2CCCCC1(Sc1ccccc1)CCC2 (centres undefined) | . | . | 2.7 | . | -0.1 | .
CN(CCCNC(=O)CSc1cc(=O)n(C)c2cc(Cl)ccc12)Cc1ccccc1 | -20.3 | -14.1 | -3.4 | 17.7 | 0.3 | 20.8*
CS(=O)(=O)Nc1ccccc1C(=O)OCC(=O)N1CCC(c2ccccc2)=N1 | 7.8 | -3.8 | 8.2 | 62.8* | 14.2 | .
Cn1ncc2c(=S)[nH]c(=S)[nH]c21 | . | . | -25.5 | . | -0.5 | .
COc1ccc(C(=O)NNC(=O)CSc2nnc(COc3ccc4ccccc4c3)n2C)cc1 | -10.5 | 2.1 | -2.2 | 11.1 | 43.6* | 4.6
Cc1nc2c(OCc3ccc(C(F)(F)F)cc3)cccn2c1N(C)Cc1cccs1 | . | . | 29.5 | . | 1.0 | .
COc1ccc([C@H]2CC(=O)C[C@@H](CCn3cc(-c4ccc(F)cc4)nn3)O2)cc1 | . | . | -21.3 | . | 3.0 | .
COc1ccc(NC(=O)N(C)C[C@H]2Oc3c(NC(=O)Nc4ccc5c(c4)OCO5)cccc3C(=O)N([C@H](C)CO)C[C@@H]2C)cc1 | -10.1 | 8.4 | 49.0* | 8.5 | 21.7 | .
CCOC(=O)CCCNc1ccc([N+](=O)[O-])cc1[N+](=O)[O-] | -6.4 | 5.0 | -8.1 | 70.8* | 0.4 | -1.7
